Data reported in ChEMBL document CHEMBL5230083, “Novel 2, 5-diketopiperazine derivatives as potent selective histone deacetylase 6 inhibitors: Rational design, synthesis and antiproliferative activity” (Eur J Med Chem, 2020).
Activity calls are given as the source filed them. The calls are words filed in the database; no cut-off is given here.

Tests used:
MOLT-4 = assay: Antiproliferative activity against human MOLT-4 cells assessed as cell growth at 10 uM incubated for 48 hrs by SRB assay relative to control; type: functional; details: read-out: Activity
Outline: (§1)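 Single-concentration screen at 10 μM run by NCI on its NCI-60 human tumour panel (blood, lung, colon, CNS, melanoma, ovary, kidney, prostate, breast), following the NCI-60 published methodology. Read-out is growth percent relative to untreated cells.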

SN12C = assay: Antiproliferative activity against human SN12C cells assessed as cell growth at 10 uM incubated for 48 hrs by SRB assay relative to control; type: functional; details: read-out: Activity
Outline: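 NCI-60 single-dose screen: compounds tested at 10 μM, and growth percent of each cell line calculated. The full method follows the NCI DTP protocol.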

A549 [1] = assay: Antiproliferative activity against human A549 cells assessed as inhibition of cell growth incubated for 72 hrs by alamar blue assay; type: functional, cell-based; details: A549, 72 h
Outline: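 Cells grown in IMDM with 20% FBS and penicillin/streptomycin at 37 °C, 5% CO2. Compound added to plated cells for 72 h. Alamar blue (1 mM solution) then added for 5–6 h, and fluorescence read at 530/590 nm. IC50 derived for single-agent treatment.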

RXF 393 = assay: Antiproliferative activity against human RXF 393 cells assessed as cell growth at 10 uM incubated for 48 hrs by SRB assay relative to control; type: functional; details: read-out: Activity; outline: as §1
A549 [2] = assay: Synergistic antiproliferative activity against human A549 cells assessed as combination index incubated for 72 hrs presence of adriamycin by alamar blue assay; type: functional
K562 = assay: Antiproliferative activity against human K562 cells assessed as cell growth at 10 uM incubated for 48 hrs by SRB assay relative to control; type: functional; details: read-out: Activity; outline: as §1
[3] = Microsomal stability in human liver microsomes assessed as half life at 0.5 uM prewarmed for 5 mins followed by NADPH addition and measured for 90 mins by LC-MS/MS analysis; type: ADME, Microsome; details: time 95 min
Outline: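 Incubation held 0.8 mg/mL human liver microsomes, MgCl2, potassium phosphate buffer pH 7.4 and 0.5 μM compound. After 5 min prewarming at 37 °C, NADPH started the reaction.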

NCI-H460 = assay: Antiproliferative activity against human NCI-H460 cells assessed as cell growth at 10 uM incubated for 48 hrs by SRB assay relative to control; type: functional; details: read-out: Activity; outline: as §1
Homo sapiens [4] = organism: Homo sapiens; assay: Selectivity index, ratio of IC50 for inhibition of HDAC1 (unknown origin) to IC50 for inhibition of HDAC6 (unknown origin)
Outline: (§2)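 Ratio of IC50 values, each from a Fluor de Lys fluorogenic HDAC assay run in duplicate.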

Homo sapiens [5] = organism: Homo sapiens; assay: Selectivity index, ratio of IC50 for inhibition of HDAC8 (unknown origin) to IC50 for inhibition of HDAC6 (unknown origin); outline: as §2
OVCAR-4 = assay: Antiproliferative activity against human OVCAR-4 cells assessed as cell growth at 10 uM incubated for 48 hrs by SRB assay relative to control; type: functional; details: read-out: Activity; outline: as §1
A549 [6] = assay: Antiproliferative activity against human A549 cells assessed as inhibition of cell growth incubated for 72 hrs in presence of adriamycin by alamar blue assay; type: functional, cell-based; details: A549, 72 h
Outline: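 Alamar blue assay in IMDM/20% FBS at 37 °C, 5% CO2. Cells were exposed to the two agents together for 72 h, with 5–6 h Alamar blue and fluorescence at 530/590 nm. IC50 in combination was determined. CI50 = IC50Ac/IC50As + IC50Bc/IC50Bs, comparing combination with single-agent IC50s.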

A498 = assay: Antiproliferative activity against human A498 cells assessed as cell growth at 10 uM incubated for 48 hrs by SRB assay relative to control; type: functional; details: read-out: Activity; outline: as §1
MDA-MB-468 = assay: Antiproliferative activity against human MDA-MB-468 cells assessed as cell growth at 10 uM incubated for 48 hrs by SRB assay relative to control; type: functional; details: read-out: Activity; outline: as §1
Histone deacetylase 9 = Histone deacetylase 9 (Homo sapiens, UniProt Q9UKV0); assay: Inhibition of HDAC9 (unknown origin) using Fluor de lys as substrate by fluorescence based analysis
Histone deacetylase 4 = Histone deacetylase 4 (Homo sapiens, UniProt P56524); assay: Inhibition of HDAC4 (unknown origin) using Fluor de lys as substrate by fluorescence based analysis
[7] = molecular target: Histone deacetylase 3 (Homo sapiens) (UniProt O15379); assay: Inhibition of HDAC3 (unknown origin) using Fluor de lys as substrate by fluorescence based analysis
Outline: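 Fluor de Lys fluorogenic substrate/developer activity assay, run by a contract lab. […] Experiments were run in duplicate.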

Histone deacetylase 11 = Histone deacetylase 11 (Homo sapiens, UniProt Q96DB2); assay: Inhibition of HDAC11 (unknown origin) using Fluor de lys as substrate by fluorescence based analysis
NCI-H226 = assay: Antiproliferative activity against human NCI-H226 cells assessed as cell growth at 10 uM incubated for 48 hrs by SRB assay relative to control; type: functional; details: read-out: Activity; outline: as §1
[8] = molecular target: Protein deacetylase HDAC6 (Homo sapiens) (UniProt Q9UBN7); assay: Inhibition of HDAC6 in human HCT-116 cells assessed as increase in acetylated alpha-tubulin level incubated for 24 hrs by Western blot analysis; type: cell-based; details: dose 0.1-10 µM
Outline: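 HCT116 cells were seeded overnight, then treated at 0.1, 1 and 10 μM for 24 h. Cells were lysed with protein extraction reagent plus EDTA-free protease inhibitors. 30 µg protein per sample was resolved by SDS-PAGE and blotted to nitrocellulose. Ac-α-tubulin and Ac-H3 were probed and detected by ECL.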

[9] = molecular target: Polyamine deacetylase HDAC10 (Homo sapiens, UniProt Q969S8); assay: Inhibition of HDAC10 (unknown origin) incubated for 1 hr by TR-FRET analysis
Histone deacetylase 5 = Histone deacetylase 5 (Homo sapiens, UniProt Q9UQL6); assay: Inhibition of HDAC5 (unknown origin) using Fluor de lys as substrate by fluorescence based analysis
Chain of Histone deacetylase 5 (Q9UQL6 whole entry): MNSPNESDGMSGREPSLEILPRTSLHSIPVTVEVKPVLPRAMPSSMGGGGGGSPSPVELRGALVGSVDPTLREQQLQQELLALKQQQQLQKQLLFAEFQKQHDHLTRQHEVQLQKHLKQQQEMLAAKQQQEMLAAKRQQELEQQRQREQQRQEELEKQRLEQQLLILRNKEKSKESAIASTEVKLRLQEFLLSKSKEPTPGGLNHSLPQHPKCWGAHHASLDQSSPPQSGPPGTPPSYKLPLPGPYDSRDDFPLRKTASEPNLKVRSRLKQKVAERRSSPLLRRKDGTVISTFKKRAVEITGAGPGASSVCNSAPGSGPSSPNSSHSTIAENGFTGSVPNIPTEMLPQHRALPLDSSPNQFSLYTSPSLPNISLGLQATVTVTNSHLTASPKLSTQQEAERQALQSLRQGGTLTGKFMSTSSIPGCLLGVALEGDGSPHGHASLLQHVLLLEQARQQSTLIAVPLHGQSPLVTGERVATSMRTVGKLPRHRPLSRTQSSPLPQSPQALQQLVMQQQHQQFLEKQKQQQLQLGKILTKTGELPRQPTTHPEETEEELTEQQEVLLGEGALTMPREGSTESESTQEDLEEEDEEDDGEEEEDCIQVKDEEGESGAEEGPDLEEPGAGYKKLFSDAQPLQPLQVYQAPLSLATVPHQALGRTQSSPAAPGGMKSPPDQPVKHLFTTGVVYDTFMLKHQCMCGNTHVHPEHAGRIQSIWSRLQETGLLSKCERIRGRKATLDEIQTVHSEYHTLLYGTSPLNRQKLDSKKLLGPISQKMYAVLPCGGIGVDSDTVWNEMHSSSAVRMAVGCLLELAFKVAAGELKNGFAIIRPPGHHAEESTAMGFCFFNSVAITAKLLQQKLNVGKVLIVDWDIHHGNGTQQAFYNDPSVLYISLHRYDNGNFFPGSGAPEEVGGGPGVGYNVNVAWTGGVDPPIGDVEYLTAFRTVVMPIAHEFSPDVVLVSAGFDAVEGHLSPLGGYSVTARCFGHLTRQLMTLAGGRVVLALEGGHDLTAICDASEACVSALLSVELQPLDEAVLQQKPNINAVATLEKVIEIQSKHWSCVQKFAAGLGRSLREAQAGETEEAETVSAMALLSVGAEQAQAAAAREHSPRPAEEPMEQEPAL

Chain of Histone deacetylase 11 (Q96DB2 whole entry): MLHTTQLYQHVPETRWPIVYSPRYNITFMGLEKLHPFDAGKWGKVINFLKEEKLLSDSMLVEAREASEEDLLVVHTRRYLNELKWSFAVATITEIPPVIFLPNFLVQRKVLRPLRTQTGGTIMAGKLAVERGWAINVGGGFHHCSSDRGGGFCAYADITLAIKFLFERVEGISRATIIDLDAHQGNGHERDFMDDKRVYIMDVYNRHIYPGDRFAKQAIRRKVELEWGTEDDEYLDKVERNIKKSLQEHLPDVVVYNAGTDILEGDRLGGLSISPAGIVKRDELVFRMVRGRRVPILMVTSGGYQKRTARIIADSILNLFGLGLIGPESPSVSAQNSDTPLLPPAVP
Chain of Histone deacetylase 4 (P56524 whole entry): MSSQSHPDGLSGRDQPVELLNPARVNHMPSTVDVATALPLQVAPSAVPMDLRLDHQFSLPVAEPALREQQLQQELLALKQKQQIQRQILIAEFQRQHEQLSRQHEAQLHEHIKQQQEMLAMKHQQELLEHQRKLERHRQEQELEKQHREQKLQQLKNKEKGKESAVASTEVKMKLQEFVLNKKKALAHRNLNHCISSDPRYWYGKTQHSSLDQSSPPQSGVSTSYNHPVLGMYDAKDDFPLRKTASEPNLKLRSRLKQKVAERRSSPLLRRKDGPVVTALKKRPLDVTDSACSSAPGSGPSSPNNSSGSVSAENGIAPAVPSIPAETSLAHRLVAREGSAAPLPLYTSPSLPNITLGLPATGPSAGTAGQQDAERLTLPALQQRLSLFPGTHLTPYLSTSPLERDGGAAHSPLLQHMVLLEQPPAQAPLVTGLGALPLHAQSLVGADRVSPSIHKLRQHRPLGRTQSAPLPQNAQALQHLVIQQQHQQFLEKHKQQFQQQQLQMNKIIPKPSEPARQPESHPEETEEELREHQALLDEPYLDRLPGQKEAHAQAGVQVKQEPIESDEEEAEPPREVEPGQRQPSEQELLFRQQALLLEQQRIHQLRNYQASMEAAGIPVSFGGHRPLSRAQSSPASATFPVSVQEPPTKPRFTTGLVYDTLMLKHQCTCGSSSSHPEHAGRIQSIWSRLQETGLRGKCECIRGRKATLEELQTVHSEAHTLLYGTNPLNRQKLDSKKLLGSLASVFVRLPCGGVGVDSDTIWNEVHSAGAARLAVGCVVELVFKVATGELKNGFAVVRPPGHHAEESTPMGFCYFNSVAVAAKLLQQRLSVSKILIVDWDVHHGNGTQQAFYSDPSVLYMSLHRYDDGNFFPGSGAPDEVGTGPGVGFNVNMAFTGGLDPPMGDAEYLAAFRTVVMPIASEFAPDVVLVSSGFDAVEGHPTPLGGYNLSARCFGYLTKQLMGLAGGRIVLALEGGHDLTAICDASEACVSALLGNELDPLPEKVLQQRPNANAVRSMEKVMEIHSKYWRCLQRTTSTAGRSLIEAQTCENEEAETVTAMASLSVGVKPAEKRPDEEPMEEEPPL
Chain of Histone deacetylase 3 (Homo sapiens) (O15379 whole entry): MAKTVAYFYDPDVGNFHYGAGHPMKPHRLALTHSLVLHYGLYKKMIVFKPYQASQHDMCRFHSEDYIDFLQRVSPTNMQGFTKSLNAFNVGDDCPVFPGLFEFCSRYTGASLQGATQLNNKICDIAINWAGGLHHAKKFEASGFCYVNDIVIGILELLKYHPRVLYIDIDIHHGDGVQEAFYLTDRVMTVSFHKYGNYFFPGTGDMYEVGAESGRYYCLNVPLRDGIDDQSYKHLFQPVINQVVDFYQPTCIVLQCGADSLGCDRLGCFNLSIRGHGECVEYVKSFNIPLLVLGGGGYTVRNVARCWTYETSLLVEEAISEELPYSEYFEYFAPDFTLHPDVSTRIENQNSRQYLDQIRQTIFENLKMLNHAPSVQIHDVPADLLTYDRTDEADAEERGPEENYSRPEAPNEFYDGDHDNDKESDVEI
Chain of Polyamine deacetylase HDAC10 (Q969S8 whole entry): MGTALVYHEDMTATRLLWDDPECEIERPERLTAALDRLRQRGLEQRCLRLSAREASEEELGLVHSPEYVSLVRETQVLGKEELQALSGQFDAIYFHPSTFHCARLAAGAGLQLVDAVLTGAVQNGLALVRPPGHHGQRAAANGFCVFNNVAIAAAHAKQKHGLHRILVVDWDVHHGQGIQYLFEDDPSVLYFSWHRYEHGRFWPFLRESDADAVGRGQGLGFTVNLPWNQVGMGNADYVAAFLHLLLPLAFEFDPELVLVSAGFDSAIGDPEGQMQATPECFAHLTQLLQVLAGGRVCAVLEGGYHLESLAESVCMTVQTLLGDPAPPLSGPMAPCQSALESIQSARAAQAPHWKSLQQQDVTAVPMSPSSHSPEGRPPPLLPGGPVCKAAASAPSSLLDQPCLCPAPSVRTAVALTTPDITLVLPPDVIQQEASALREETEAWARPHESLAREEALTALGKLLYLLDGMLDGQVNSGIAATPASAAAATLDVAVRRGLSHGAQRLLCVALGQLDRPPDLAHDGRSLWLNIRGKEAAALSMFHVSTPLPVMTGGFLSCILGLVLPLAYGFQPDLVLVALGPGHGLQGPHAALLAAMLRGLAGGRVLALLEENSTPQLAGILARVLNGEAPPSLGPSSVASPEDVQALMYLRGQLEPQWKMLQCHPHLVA
Chain of Protein deacetylase HDAC6 (Homo sapiens) (Q9UBN7 whole entry): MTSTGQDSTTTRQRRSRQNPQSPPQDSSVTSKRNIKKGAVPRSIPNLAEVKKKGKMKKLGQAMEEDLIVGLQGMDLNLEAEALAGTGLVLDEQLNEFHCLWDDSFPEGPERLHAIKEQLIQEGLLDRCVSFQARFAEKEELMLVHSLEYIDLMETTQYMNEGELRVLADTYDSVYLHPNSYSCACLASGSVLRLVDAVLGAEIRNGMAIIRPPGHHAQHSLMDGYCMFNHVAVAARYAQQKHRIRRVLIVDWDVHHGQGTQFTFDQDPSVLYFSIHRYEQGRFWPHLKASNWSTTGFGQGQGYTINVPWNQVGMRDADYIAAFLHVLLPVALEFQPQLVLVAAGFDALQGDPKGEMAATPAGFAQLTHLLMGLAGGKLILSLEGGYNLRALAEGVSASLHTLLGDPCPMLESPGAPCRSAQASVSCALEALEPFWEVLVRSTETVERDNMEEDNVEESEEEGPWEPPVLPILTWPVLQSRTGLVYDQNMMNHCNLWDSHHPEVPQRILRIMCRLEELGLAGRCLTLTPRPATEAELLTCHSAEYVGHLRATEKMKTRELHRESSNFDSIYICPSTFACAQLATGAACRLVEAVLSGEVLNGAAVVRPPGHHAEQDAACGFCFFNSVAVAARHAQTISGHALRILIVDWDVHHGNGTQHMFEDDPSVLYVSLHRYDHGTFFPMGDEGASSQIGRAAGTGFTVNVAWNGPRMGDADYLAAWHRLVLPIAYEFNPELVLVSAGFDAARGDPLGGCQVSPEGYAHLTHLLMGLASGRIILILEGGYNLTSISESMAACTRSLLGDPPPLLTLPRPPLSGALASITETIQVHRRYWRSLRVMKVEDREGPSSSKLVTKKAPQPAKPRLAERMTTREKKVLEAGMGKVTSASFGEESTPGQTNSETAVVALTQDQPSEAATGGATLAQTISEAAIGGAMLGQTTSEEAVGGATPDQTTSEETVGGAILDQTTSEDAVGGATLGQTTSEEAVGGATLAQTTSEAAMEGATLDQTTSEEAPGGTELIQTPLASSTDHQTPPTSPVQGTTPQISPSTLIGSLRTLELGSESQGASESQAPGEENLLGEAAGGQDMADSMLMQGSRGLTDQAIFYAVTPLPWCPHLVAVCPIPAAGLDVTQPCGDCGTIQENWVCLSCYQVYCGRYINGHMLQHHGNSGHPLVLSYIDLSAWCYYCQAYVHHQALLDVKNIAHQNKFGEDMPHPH

**Q.** Which results are given for `O=C(NO)c1ccc(CN2CC(=O)N(Cc3ccccc3)[C@H](Cc3ccccc3)C2=O)cc1`?
**A.** growth at 10 µM (MOLT-4): 76.7%; growth at 10 µM (SN12C): 96.6%; IC50 (A549 [1]): 100 µM; growth at 10 µM (RXF 393): 86%; CI (A549 [2]): 0.676; growth at 10 µM (K562): 76.4%; half-life at 0.5 µM [3]: 9.7 h; growth at 10 µM (NCI-H460): 81.6%; Ratio IC50 (Homo sapiens [4]): 981; Ratio IC50 (Homo sapiens [5]): 15; growth at 10 µM (OVCAR-4): 66.5%; IC50 (A549 [6]): 8.17 µM; growth at 10 µM (A498): 67.4%; growth at 10 µM (MDA-MB-468): 79.9%

**Q.** For `O=C1CN(Cc2ccc(C(=O)NO)cc2)C(=O)[C@@H](Cc2c[nH]c3ccccc23)N1`, which IC50 (Histone deacetylase 9) is on record?
**A.** 2.56 µM

**Q.** What about the growth at 10 µM (MOLT-4) of the same compound?
**A.** 86.8%

**Q.** And the IC50 (Histone deacetylase 4)?
**A.** 5.62 µM

**Q.** And the growth at 10 µM (SN12C)?
**A.** 100%

**Q.** What about the growth at 10 µM (RXF 393) of the same compound?
**A.** 105%

**Q.** What about the inhibition [7] of the same compound?
**A.** inactive

**Q.** What about the growth at 10 µM (K562) of the same compound?
**A.** 100%

**Q.** What about the IC50 (Histone deacetylase 11) of the same compound?
**A.** 1.8 µM

**Q.** And the growth at 10 µM (NCI-H460)?
**A.** 104%

**Q.** What about the growth at 10 µM (NCI-H226) of the same compound?
**A.** 97.6%

**Q.** What about the inhibition [8] of the same compound?
**A.** Dose-Dependent Effect

**Q.** And the growth at 10 µM (A498)?
**A.** 85%

**Q.** What about the IC50 [9] of the same compound?
**A.** 0.105 µM

**Q.** What about the IC50 (Histone deacetylase 5) of the same compound?
**A.** 4.37 µM

**Q.** And the growth at 10 µM (MDA-MB-468)?
**A.** 107%
